# Published values collected from several papers.
# Each line is one published result; the experiments were not run side by side.
# MAP3K11: Mitogen-activated protein kinase kinase kinase 11 (MAP3K11, Homo sapiens, UniProt Q16584)
# CDKL1: Cyclin-dependent kinase-like 1 (CDKL1, Homo sapiens, UniProt Q00532)
# ULK1: Serine/threonine-protein kinase ULK1 (ULK1, Homo sapiens, UniProt O75385)
Structure (SMILES),target,test,test system,conditions,quantity,result
NS(=O)(=O)c1ccc(CNc2nc(Nc3cccc(NC(=O)N4CCCC4)c3)ncc2Br)cc1,MAP3K11,"enzyme activity, inhibitor, radiometric",,1 µM,remaining activity,24%
Cn1c2c(c3ccc(Cl)c(Cl)c31)C(C#N)C(C)(C)NC2=O (stereo not drawn),CDKL1,"thermal stability, DSF",,10 µM,ΔTm,0 °C
NS(=O)(=O)c1ccc(CNc2ccnc(Nc3cccc(CN4CCOCC4)c3)n2)cc1,ULK1,"enzyme activity, inhibitor, radiometric",,1 µM,remaining activity,92%
Nc1ncnc2occ(-c3ccc(NC(=O)Nc4cc(C(F)(F)F)ccc4F)cc3)c12,"Serine/threonine-protein kinase 36 (STK36, Homo sapiens, UniProt Q9NRP7)","cell-free assay, inhibitor",,20 µM,remaining signal,87%
Cc1ccc(NC(=O)c2ccc(C)c(C(F)(F)F)c2)cc1C#Cc1nn(C2CCC(O)CC2)c2ncnc(N)c12 (stereo not drawn),"Hepatocyte growth factor receptor (MET, Homo sapiens, UniProt P08581, D1228N)",cell-free assay,,10 µM,remaining signal,103%
Cc1cnc(NC2CCOCC2)nc1-n1cnc(C(=O)NC(CN)c2cc(F)cc(Cl)c2)c1 (stereo not drawn),"Hepatocyte growth factor receptor (MET, Homo sapiens, UniProt P08581, M1250T)","enzyme activity, inhibitor, radiometric",,1 µM,remaining activity,100%
Cc1cc(NC(=O)c2cccc3cc(-c4cccc5[nH]nc(N)c45)ccc23)ccc1F,"Hepatocyte growth factor receptor (MET, Homo sapiens, UniProt P08581, Y1230C)","enzyme activity, inhibitor",,0.1 µM,activity vs control,92%
Cn1c2c(c3ccc(Cl)c(Cl)c31)C(C#N)C1(CCOCC1)NC2=O (stereo not drawn),CDKL1,"thermal stability, DSF",,10 µM,ΔTm,-0.1 °C
Cc1nn(CC(F)(F)F)cc1Nc1ncc(Br)c(NCCc2cnc[nH]2)n1,ULK1,"enzyme activity, inhibitor, radiometric",,1 µM,remaining activity,20%
CCN1CCC2(CC1)NC(=O)c1c(c3ccc(Cl)c(Cl)c3n1C)C2C#N (racemic),CDKL1,"thermal stability, DSF",,10 µM,ΔTm,-0.1 °C
c1cc(CN2CCOCC2)cc(Nc2ncc(C3CC3)c(NCCc3c[nH]cn3)n2)c1,MAP3K11,"enzyme activity, inhibitor, radiometric",,1 µM,remaining activity,27%
N#CC1c2c([nH]c3c(Cl)c(Cl)ccc23)C(=O)NC12CCCCC2 (racemic),CDKL1,"thermal stability, DSF",,10 µM,ΔTm,0.2 °C
CCN1CCN(Cc2ccc(NC(=O)c3ccc(C)c(Oc4ccnc5[nH]ccc45)c3)cc2C(F)(F)F)CC1,"Eukaryotic elongation factor 2 kinase (EEF2K, Homo sapiens, UniProt O00418)","target engagement in cells, inhibitor, chemoproteomics",A-375,50 nM,inhibition,-13.9%
Cn1c2c(Cl)c(Cl)ccc2c2cc[nH]c(=O)c21,CDKL1,"thermal stability, DSF",,10 µM,ΔTm,-0.1 °C
NS(=O)(=O)c1ccc(CNc2nc(Nc3cccc(NC(=O)N4CCCC4)c3)ncc2C2CC2)cc1,ULK1,"enzyme activity, inhibitor, radiometric",,1 µM,remaining activity,82%
